Source: ChEMBL document CHEMBL2176995, “An oral sphingosine 1-phosphate receptor 1 (S1P(1)) antagonist prodrug with efficacy in vivo: discovery, synthesis, and evaluation” (J Med Chem, 2012)
Activity calls are given as the source filed them. No cut-off for these calls is given here.

Tests used:
Rattus norvegicus [1] = assay: Induction of capillary leakage in Lewis rat Evans blue dye lung leakage model assessed as thorax fluid level at 30 mg/kg, po bid measured after 6 hrs relative to untreated control; format: organism-based; design: dose 30 mg/kg, route oral; conditions: in vivo
How it was run: (§1)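 Male Lewis rats were gavaged twice daily with vehicle or 30 mg/kg in 30% PEG200/buffer. Evans blue dye (20 mg/2 mL NaCl/kg iv) was given under anesthesia at 5, 23 or 95 h. One hour later the rats were bled, lungs were perfused with saline, dried at 60 °C for 24 h, weighed, and dye was extracted in formamide (24 h, 37 °C). Thoracic fluid volume was also recorded.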

[2] = Stability in pH 10 buffer assessed as compound remaining measured after 2 hrs by UPLC; format: physicochemical; conditions: read-out: Stability
How it was run: (§2)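 The ester was incubated in buffer at pH 7.4 or pH 10. Remaining ester and the hydrolysed carboxylic acid were followed over time by UPLC, at time points out to 82 h.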

Rattus norvegicus [3] = assay: Reduction in peripheral blood lymphocytes in Lewis rat assessed as remaining circulating lymphocytes level at 30 mg/kg, po administered as single dose measured 14 hrs post dose by automated hematology analyzer; format: functional
How it was run: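 Male Lewis rats receive a single oral dose of compound or vehicle, freshly made in 30% PEG200/buffer. Blood (<200 μL) is drawn by sublingual puncture under isoflurane 5% v/v at baseline and later time points. Lymphocytes are counted on an automated hematology analyzer, and each animal's change is expressed as percent of its own pre-treatment baseline.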

[4] = Stability in pH 1 buffer by UPLC; format: physicochemical; conditions: read-out: Stability
Rattus norvegicus [5] = assay: Induction of capillary leakage in Lewis rat Evans blue dye lung leakage model assessed as thorax fluid level at 30 mg/kg, po bid measured after 96 hrs relative to untreated control; format: organism-based; design: dose 30 mg/kg, route oral; conditions: in vivo; how it was run: as §1
[6] = Stability in pH 7.4 buffer assessed as compound hydrolysis measured after 49 hrs by UPLC; format: physicochemical; conditions: read-out: Drug degradation; how it was run: as §2
Rattus norvegicus [7] = assay: Increase in allograft survival in stringent Dark Agouti to Lewis rat heterotopic vascular heart allotransplantation model assessed as allograft mean survival time at 30 mg/kg, po bid coadministered with 0.3 mg/kg, qd everolimus (reference value: 6 days); format: functional
Rattus norvegicus [8] = assay: Increase in allograft survival in stringent Dark Agouti to Lewis rat heterotopic vascular heart allotransplantation model assessed as allograft mean survival time at 30 mg/kg, po bid coadministered with 10 mg/kg, bid sotrastaurin (reference value: 6 days); format: functional
How it was run: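 This was a DA-to-Lewis heart allograft model with co-treatment from 3 days before transplantation. The prodrug was given po b.i.d. in PEG200/water at pH 5, plus the PKC inhibitor po b.i.d. in D-glucose/PEG400/water/HCl. Lymphocytes were counted weekly before dosing, and blood levels of both drugs were determined. Survival was followed up to 50 days, as median days, with H&E and trichrome histology.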

[9] = Drug level in Lewis rat blood at 30 mg/kg, po administered as single dose measured 0.25 hrs post dose; conditions: read-out: Drug uptake
Rattus norvegicus [10] = assay: Increase in allograft survival in stringent Dark Agouti to Lewis rat heterotopic vascular heart allotransplantation model assessed as improvement in histological changes at 30 mg/kg, po bid coadministered with 0.3 mg/kg, qd everolimus by hematoxylin and eosin staining; format: functional, organism-based
How it was run: (§3)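 DA donor hearts were grafted into Lewis recipients. Treatment started 3 days before transplantation: prodrug 30 mg/kg po b.i.d. (PEG200/water, pH 5) alone or with sotrastaurin 10 mg/kg po b.i.d. or everolimus 0.3 mg/kg po q.d. Grafts were followed to rejection or up to 50 days. Allografts were formalin-fixed, cut at 3 μm, stained with H&E and trichrome, and scored for rejection. Lymphocytes were counted weekly before dosing, and body weight was monitored.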

Rattus norvegicus [11] = assay: Increase in allograft survival in stringent Dark Agouti to Lewis rat heterotopic vascular heart allotransplantation model assessed as improvement in histological changes at 30 mg/kg, po bid coadministered with 10 mg/kg, bid sotrastaurin by hematoxylin and eosin staining; format: functional, organism-based; how it was run: as §3

For `COC(=O)[C@H](CCN(C)C)N(C)C(=O)c1c(C)cc(-c2cccc(NS(=O)(=O)c3cc(C)c(Cl)cc3C)c2)cc1C`, which Activity (Rattus norvegicus [1]) is on record?
The Activity was 1 mL.

And the remaining at 2 h [2]?
The remaining at 2 h was 52%.

And the Activity (Rattus norvegicus [3])?
The Activity was 21%.

And the half-life [4]?
The half-life was > 53 h.

And the Activity (Rattus norvegicus [5])?
The Activity was “Non-toxic”.

And the degraded at 49 h [6]?
Its degraded at 49 h is 85%.

What about the MST (Rattus norvegicus [7]) of the same compound?
Its MST is >50 days.

What about the MST (Rattus norvegicus [8]) of the same compound?
Its MST is >50 days.

What about the concentration at 0.25 h [9] of the same compound?
The concentration at 0.25 h was 146 ng/mL.

What about the Activity (Rattus norvegicus [10]) of the same compound?
Its Activity is “Active”.

And the Activity (Rattus norvegicus [11])?
The Activity was “Active”.
